In ChEMBL document CHEMBL2062442, “Synthesis and biological evaluation of new N-acyl-homoserine-lactone analogues, based on triazole and tetrazole scaffolds, acting as LuxR-dependent quorum sensing modulators” (Bioorg Med Chem, 2012):
Calls of active or inactive are those of the source. The calls are words filed in the database; no cut-off is given here.

Tests used:
Assay type in all cases: functional
[1] = target: T1, Transcriptional activator protein LuxR (Aliivibrio fischeri) (UniProt P12746); assay: Agonist activity at Vibrio fischeri LuxR expressed in Escherichia coli NM522 coexpressing LuxCDABE assessed as activation of 3-oxoC6-HSL-induced quorum sensing activation at 200 uM measured after 4 to 5 hrs by reporter gene assay
T1 sequence (whole entry): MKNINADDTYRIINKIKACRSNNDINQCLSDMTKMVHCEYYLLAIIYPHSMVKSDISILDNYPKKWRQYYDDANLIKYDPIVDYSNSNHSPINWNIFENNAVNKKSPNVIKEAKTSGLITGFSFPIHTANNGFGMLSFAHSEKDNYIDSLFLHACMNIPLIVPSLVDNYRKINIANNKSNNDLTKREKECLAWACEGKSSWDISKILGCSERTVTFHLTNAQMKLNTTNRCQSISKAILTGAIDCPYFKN
In short: (§1)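 E. coli biosensor carrying pSB401, in which V. fischeri luxR and the luxI promoter drive P. luminescens luxCDABE. Cultures were grown to exponential phase in Luria broth with tetracycline (20) at 30 °C. Analogues were added alone at up to 200 in microtitre plates. Luminescence was read after 4–5 h, at the maximal ratio of induced to background light. EC50 is the concentration giving 50% bioluminescence intensity.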

[2] = target: T2, Transcriptional activator protein LuxR (Aliivibrio fischeri, UniProt P12746); assay: Antagonist activity at Vibrio fischeri LuxR expressed in Escherichia coli NM522 coexpressing LuxCDABE assessed as inhibition of 3-oxoC6-HSL-induced quorum sensing activation measured after 4 to 5 hrs by reporter gene assay
T2 sequence (P12746 whole entry): T1 sequence (whole entry)
In short: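 The inhibition read-out is the decrease in bioluminescence induced by 200 nM 3-oxo-C6-HSL in E. coli carrying pSB401 (V. fischeri luxR/luxI promoter fused to P. luminescens luxCDABE). Cells were grown to exponential phase in Luria broth with tetracycline at 30 °C. Light was quantified by luminometer in microtitre plates after 4–5 h, when the ratio of induced to background light peaked.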

[3] = target: T2, Transcriptional activator protein LuxR; assay: Agonist activity at Vibrio fischeri LuxR expressed in Escherichia coli NM522 coexpressing LuxCDABE assessed as activation of 3-oxoC6-HSL-induced quorum sensing activation measured after 4 to 5 hrs by reporter gene assay; in short: as §1
[4] = target: T1, Transcriptional activator protein LuxR (Aliivibrio fischeri); assay: Agonist activity at Vibrio fischeri LuxR expressed in Escherichia coli NM522 coexpressing LuxCDABE assessed as activation of 3-oxoC6-HSL-induced quorum sensing activation measured after 4 to 5 hrs by reporter gene assay relative to control; in short: as §1

Row | SMILES | Activity [1] | IC50 ([2]; read-out: IC50) | further results
1 | CCCCCc1cn(CC(=O)NO)nn1 | inactive |  | IC50 [2]: Not Active
2 | CCCCCc1cn(C2CCOC2=O)nn1 (racemic) | inactive | 51 µM | 
3 | CCCCCCCCCCCCn1cc(CC(=O)O)nn1 | inactive |  | 
4 | CCCCCCCCCCCCc1cn(CC(=O)OCC)nn1 | inactive |  | 
5 | CCCCCc1nnnn1C1CCOC1=O (racemic) |  |  | EC50 [3]: 10 µM; Activity [4]: 59 RLU
6 | CCCCCCc1nnnn1C1CCOC1=O (racemic) |  |  | EC50 [3]: 35 µM; Activity [4]: 102 RLU
7 | CCCCCc1cn(CC(=O)OCC)nn1 | inactive | 94 µM | 
8 | CCCCCc1cn(CC(=O)O)nn1 | inactive |  | IC50 [2]: Not Active
9 | CCCCCc1cn(CC(N)=O)nn1 | inactive |  | IC50 [2]: Not Active
10 | CCCCCCn1nnnc1CC(=O)OCC |  | > 200 µM | 
11 | CCCCCCCCCCCCn1cc(CC(=O)OCC)nn1 | inactive |  | 

Now from value to compound, other results behind:

Row | Activity [1] | IC50 ([2]; read-out: IC50) | SMILES | further results
12 | inactive |  | CCCCCCCCCCCCc1cn(CC(=O)O)nn1 | 
13 |  | 74 µM | CCCCCCn1nnnc1C1CCOC1=O (racemic) | 
14 |  | 80 µM | CCCCCn1nnnc1C1CCOC1=O (racemic) | 
15 | inactive |  | CCCCCn1cc(CC(=O)O)nn1 | 
16 | inactive |  | CCCCCn1cc(CC(=O)OCC)nn1 | 
17 |  | > 200 µM | CCCCn1nnnc1C1CCOC1=O (racemic) | 
